FID counter: counter-screen for HCV NS3 helicase inhibitors: DNA intercalator displacement | DNA fluorescent intercalator displacement, fluorescence | inhibition, % at 7.9 µM | actives 0.17% (n = 290,000) | AID 1845; in the data active = inhibition above about 37%;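 also: higher means more ethidium bromide displaced from hairpin DNA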
ZTA DNA inh: ZTA (EBV) inhibition in EBNA-1 counter-screen; actives 0.15% (n = 320,000); ZTA-DNA binding, fluorescence polarization; inhibition, % at 11 µM; P03206; in the data active = inhibition above about 33%
NS3 helicase inh: blocks Hepatitis C virus NS3 helicase unwinding; AID 1800; inhibition, % at 10.9 µM; NS3 helicase DNA unwinding, Cy5 molecular beacon fluorescence; actives 0.56% (n = 290,000);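 active = inhibition above the mean of all tested compounds plus 3 SD, set per campaign, cut at about 35% in these data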
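Measured by: Cy5 fluorescence, 0 and 60 min reads / Assay system: NS3 helicase fragment of HCV / Control set: low DMSO, high thioflavine S at 110 µM / Times: 1 h reaction at 25 °C, ATP-initiated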
EBNA-1 inhibitor: blocks EBNA-1 binding to DNA | EBNA-1 DNA binding, fluorescence polarization | inhibition, % at 14.8 µM | actives 0.34% (n = 300,000); in the data active = inhibition above about 28%
GPR7 antagonist: blocks human GPR7 receptor signaling; P48145; GPR7-expressing cells, fluorescence antagonist assay; inhibition, % at 4.4 µM; actives 1.1% (n = 290,000); in the data active = inhibition above about 16%, passing the limit was not always enough;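 also: cells stimulated with the agonist NPW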
Target sequence (P48145 whole entry, looked up): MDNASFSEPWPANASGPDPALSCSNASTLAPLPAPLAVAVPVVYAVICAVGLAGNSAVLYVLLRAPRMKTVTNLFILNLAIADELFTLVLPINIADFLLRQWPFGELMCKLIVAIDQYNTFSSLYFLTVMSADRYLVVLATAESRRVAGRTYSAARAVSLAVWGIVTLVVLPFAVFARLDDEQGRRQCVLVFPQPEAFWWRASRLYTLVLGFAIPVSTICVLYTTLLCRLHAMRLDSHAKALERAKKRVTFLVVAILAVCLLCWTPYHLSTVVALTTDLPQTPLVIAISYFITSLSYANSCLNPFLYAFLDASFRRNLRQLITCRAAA
Each line names hits and unclear results; the compound was inactive in the other large screens. This is a sample that favours compounds with a hit; in the whole collection about 2% have one here.

COc1ccc(-c2n(CC(=O)OC3CC(C)CCC3C(C)C)c3ccccc3[n+]2C)cc1 (stereo unspecified)	GPR7 antagonist 93 (no result: ZTA DNA inh, EBNA-1 inhibitor)
COc1ccc(NS(=O)(=O)c2cccc(N/C(=N\S(=O)(=O)c3ccccc3)c3ccc(F)cc3)c2)cc1	GPR7 antagonist 21
O=C(CN1C(=O)S/C(=C\c2ccccc2)C1=O)Nc1cc([N+](=O)[O-])ccc1O	FID counter 43
COCCCNCCCCOc1ccc(Br)cc1Cl	none
CC1(C)CC(N2CCN(c3ccccc3)CC2)=CC(=[N+]2CCCC2)C1	none
CC1(C)Cc2c(sc(NC(=O)c3ccc(C(=O)c4ccccc4)cc3)c2C(N)=O)C(C)(C)N1	FID counter 37
O=C(O)CSc1nc2ccccc2c(=O)[nH]1	none
CC(=O)Nc1ccc(S(=O)(=O)N2CCN(C(=O)CCC3CCCC3)CC2)cc1	GPR7 antagonist 20.4
C=CCCCCCCCCc1nc(SCC(C)=O)n[nH]1	GPR7 antagonist 20
O=C(c1ccc2c(c1)OCO2)N1CCC(Cc2ccccc2)CC1	GPR7 antagonist 19
O=C(CNS(=O)(=O)c1ccc(Br)s1)NCc1ccccc1	none
CCCCC(CC)C(=O)Oc1ccc(O)c(C(C)(C)C)c1 (stereo unspecified)	GPR7 antagonist 30
C#CCOCCOCCOCCNc1nc(N2CCN(C(=O)CCCCCCCCCCNC(=O)[C@H](CCCN=C(N)N)n3cc(C[C@@H](C)CC)nn3)CC2)nc(N2CCN(C(=O)CCCCCCCCCCNC(=O)[C@@H]([C@H](C)CC)n3cc(CCCCCN)nn3)CC2)n1	ZTA DNA inh 161 (no result: FID counter, NS3 helicase inh, GPR7 antagonist)
O=C1c2cccc3c([N+](=O)[O-])ccc(c23)C(=O)N1Cc1cccnc1	GPR7 antagonist 24 (no result: ZTA DNA inh, EBNA-1 inhibitor)
COc1ccccc1CN1CCc2c([nH]c3ccccc23)C1	none
CC1CCN(C(=O)c2ccc(SCc3ccccc3F)c([N+](=O)[O-])c2)CC1	EBNA-1 inhibitor 38
CCOC(=O)c1c(NC(=O)CSc2nnnn2-c2ccccc2OCC)sc2c1CC(C)(C)NC2(C)C	none (no result: FID counter, NS3 helicase inh, GPR7 antagonist)
CC(=O)c1cn(CC(=O)NCc2ccco2)c2ccccc12	none
CCc1nc2ccc(C(=O)N3CCN(c4ccccc4)CC3)cc2nc1CC	none
CCN(CC)CCN1C(=O)C(O)=C(C(=O)c2cc3ccccc3o2)C1c1cccnc1 (stereo unspecified)	none
N=c1c(C(=O)NCCN2CCOCC2)cc2c(=O)n3ccccc3nc2n1CCCN1CCOCC1	FID counter 76
O=C(N/N=C/c1cc([N+](=O)[O-])ccc1O)C1CC1	none
OC(CNCCc1ccccc1)COc1ccc(OCC(O)CNCCc2ccccc2)cc1 (stereo unspecified)	GPR7 antagonist 32
Cc1ccc2nc3c(cc(C(=O)NCCN4CCOCC4)c(=N)n3CCCN3CCOCC3)c(=O)n2c1	FID counter 79
COCC(=O)Nc1cc(C)cn(Cc2ccc(F)cc2)c1=O	none
COc1cccc(-c2ncc3ccccc3c2COC(=O)c2ccc(C(F)(F)F)cc2)c1	none (no result: FID counter, NS3 helicase inh, EBNA-1 inhibitor, GPR7 antagonist)
COc1ccc(OC)c(C(c2nnnn2C2CCCC2)N2CCN(c3ccc(F)cc3)CC2)c1 (stereo unspecified)	GPR7 antagonist 18
C#CCOCCOCCOCCNc1nc(N2CCN(C(=O)[C@H](CCCCN)n3cc([C@@H](N)CO)nn3)CC2)nc(N2CCN(C(=O)[C@H](Cc3cc4ccccc4[nH]3)n3cc([C@@H](N)Cc4ccc(O)cc4)nn3)CC2)n1	FID counter 54.7
Cc1cccc(NC(=O)NC2CCCc3ccccc32)c1 (stereo unspecified)	none
CSc1nsc(SCC(=O)Nc2nc3ccc(C)cc3s2)n1	EBNA-1 inhibitor 32
CC1=NOC(=O)/C1=C\c1ccc(-c2ccc(Cl)cc2Cl)o1	NS3 helicase inh 37 (no result: ZTA DNA inh, EBNA-1 inhibitor)
Cc1ccc(NC(=O)c2sc3nc4c(c(-c5ccco5)c3c2N)CCC4)cc1	none
COc1ccc(C2CC(c3ccccc3)=NN2C(=O)COC(=O)c2cc(S(=O)(=O)N3CCOCC3)ccc2F)cc1 (stereo unspecified)	GPR7 antagonist 21
Cc1ccccc1OCC(=O)Nc1ccc([N+](=O)[O-])cc1	none
CCOc1ccc2nc3cc(NCc4ccc(OC)cc4)ccc3c(N)c2c1	ZTA DNA inh 101
C=CCOc1nc2c(c(=O)n(C)c(=O)n2C)n1C	none
O=C(Nc1cccc(C(F)(F)F)c1)Oc1ccc(Cl)c2cccnc12	GPR7 antagonist 32
CCC(C)(C)n1nnnc1C(c1ccc(OC)c(OC)c1)N1CCN(c2ccccc2)CC1 (stereo unspecified)	GPR7 antagonist 18
COC(=O)c1ccc(N2CCN(c3ccccc3)CC2)c(N)c1	none
O=C(CCC(=O)N1CCOc2ccccc21)NCCCN1CCN(Cc2ccccc2)CC1	GPR7 antagonist 21
CCOc1ccc2nc(N(CCCN(C)C)C(=O)c3ccc4c(c3)CCCC4)sc2c1	FID counter 39
Cc1noc(C)c1COc1ccccc1C(=O)N(C)Cc1ccco1	none (no result: FID counter, NS3 helicase inh, EBNA-1 inhibitor, GPR7 antagonist)
